Eight compounds from ChEMBL document CHEMBL1144182, “Antimicrobial and cytotoxic arylazoenamines. Part III: antiviral activity of selected classes of arylazoenamines” (Bioorg Med Chem, 2008) can be followed below.

Active and inactive are the calls of the source. No rule for the calls is given here.

Tested on in the first data set: not listed separately
Description: Cytotoxicity against mock-infected human MT4 cells assessed as reduction in cell viability after 96 hrs by MTT assay. In kind it is cell-based.
Conditions: not given
In outline:
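Exponentially growing MT-4 cells seeded at 1 × 10^5 cells/mL in RPMI-1640 with 10% FCS, penicillin and streptomycin, with or without serial compound dilutions. Incubated at 37 °C, 5% CO2; viability read by MTT after 96 h. CC50 is the concentration reducing mock-infected cell viability by 50%.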
As to `Clc1ccc(/N=N\C2=C3CCCCN3CCC2)cc1Cl`, the CC50 at 96 h was found to be 35 µM.
As to `CN1C=C(/N=N/c2ccc(Cl)c(C(F)(F)F)c2)CCC1`, the CC50 at 96 h is 62 µM.
Still for that read-out and setting: the result for `Fc1ccccc1N1CCN(/C=C/N=N/c2ccccc2)CC1` reads 32 µM.
The same measure, in the same setting: the result for `CN1CCC/C1=C\N=N\c1ccc(F)cc1` reads 100 µM.
Still for that read-out and setting: the result for `Clc1ccc2c(/N=N/C3=C4CCCCN4CCC3)ccnc2c1` reads 15 µM; that for `C(=C\N1CCN(c2ccccn2)CC1)/N=N/c1ccccc1`, 19 µM; that for `c1ccc2c(N=NC3=C4CCCN4CCC3)nncc2c1`, 52 µM.
Consider `c1ccc2c(/N=N\C3=C4CCCN4CCC3)cccc2c1`, for which the CC50 at 96 h was determined as 18 µM.

Tested on in a further data set: not listed separately
Description: Cytotoxicity against mock-infected MDBK cells assessed as reduction in cell viability after 96 hrs by MTT assay. In kind it is cell-based, Bos taurus. Conditions: cattle. The procedure, abridged: (§1)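 Cytotoxicity run in parallel with the antiviral assays. MDBK seeded at 6 × 10^5 and BHK at 1 × 10^6 cells/mL in maintenance medium with or without serial compound dilutions. Incubated 48–96 h at 37 °C, 5% CO2, then viability read by MTT. CC50 is the concentration reducing mock-infected cell viability by 50%.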
Turning to `Clc1ccc(/N=N\C2=C3CCCCN3CCC2)cc1Cl`, the CC50 at 96 h is 30 µM.
On to `CN1C=C(/N=N/c2ccc(Cl)c(C(F)(F)F)c2)CCC1`, for which the CC50 at 96 h worked out at 28 µM.
The same measure, in the same setting: the result for `Fc1ccccc1N1CCN(/C=C/N=N/c2ccccc2)CC1` reads 10 µM.
The same measure, in the same setting: the result for `CN1CCC/C1=C\N=N\c1ccc(F)cc1` reads 59 µM; that for `Clc1ccc2c(/N=N/C3=C4CCCCN4CCC3)ccnc2c1`, 40 µM; that for `C(=C\N1CCN(c2ccccn2)CC1)/N=N/c1ccccc1`, at least 100 µM.
The same measure, in the same setting: the result for `c1ccc2c(N=NC3=C4CCCN4CCC3)nncc2c1` reads above 100 µM; that for `c1ccc2c(/N=N\C3=C4CCCN4CCC3)cccc2c1`, 91 µM.

Another data set concerns Bovine viral diarrhea virus 1. As to the kind of experiment: Antiviral activity against BVDV infected in MDBK cells assessed as protection against virus-induced cytopathogenicity after 4 days by MTT assay. In kind it is functional, organism-based. The following applies: Bovine viral diarrhea virus isolates and strains, 96 h. In outline: (§2)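 MDBK (BVDV) or BHK-21 (YFV) cells were seeded at 3 × 10^4 or 5 × 10^4 cells/well respectively and grown overnight to confluent monolayers at 37 °C in 5% CO2. Monolayers were infected at m.o.i. 0.01 in serum-free medium. After 1 h, MEM Earle's with 1% FCS was added, with or without serial compound dilutions. After 3–4 days at 37 °C, viability was read by MTT. EC50 was taken as 50% protection from virus-induced cytopathogenicity.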
Regarding `Clc1ccc(/N=N\C2=C3CCCCN3CCC2)cc1Cl`, the EC50 is above 30 µM.
In the case of `Fc1ccccc1N1CCN(/C=C/N=N/c2ccccc2)CC1`, the EC50 is above 10 µM.
As for `CN1CCC/C1=C\N=N\c1ccc(F)cc1`, the EC50 amounted to 18 µM.
`Clc1ccc2c(/N=N/C3=C4CCCCN4CCC3)ccnc2c1`: the EC50 was 5 µM.
Turning to `C(=C\N1CCN(c2ccccn2)CC1)/N=N/c1ccccc1`, the EC50 was above 100 µM.
The same measure, in the same setting: the result for `c1ccc2c(N=NC3=C4CCCN4CCC3)nncc2c1` reads above 100 µM; that for `c1ccc2c(/N=N\C3=C4CCCN4CCC3)cccc2c1`, 3.5 µM.

Tested on in another data set: not listed separately
Description: Cytotoxicity against mock-infected BHK cells assessed as reduction in cell viability after 96 hrs by MTT assay. In kind it is cell-based, Mesocricetus auratus. The following applies: hamster. The procedure, abridged:
as §1
Consider `Clc1ccc(/N=N\C2=C3CCCCN3CCC2)cc1Cl`, for which the CC50 at 96 h stood at 54 µM.
The same measure, in the same setting: the result for `CN1C=C(/N=N/c2ccc(Cl)c(C(F)(F)F)c2)CCC1` reads 44 µM; that for `Fc1ccccc1N1CCN(/C=C/N=N/c2ccccc2)CC1`, 62 µM; that for `CN1CCC/C1=C\N=N\c1ccc(F)cc1`, 80 µM.
`Clc1ccc2c(/N=N/C3=C4CCCCN4CCC3)ccnc2c1`: the CC50 at 96 h was found to be 48 µM.
For the compound `C(=C\N1CCN(c2ccccn2)CC1)/N=N/c1ccccc1`, the CC50 at 96 h came to 75 µM.
In the case of `c1ccc2c(N=NC3=C4CCCN4CCC3)nncc2c1`, the CC50 at 96 h was above 100 µM.
Same read-out and setting: the result for `c1ccc2c(/N=N\C3=C4CCCN4CCC3)cccc2c1` reads 51 µM.

In a further data set the test system is Yellow fever virus. Description: Antiviral activity against YFV infected in BHK21 cells assessed as protection against virus-induced cytopathogenicity after 4 days by MTT assay. Conditions: BHK-21, 96 h. It is filed as functional, organism-based. In outline: as §2
`Clc1ccc(/N=N\C2=C3CCCCN3CCC2)cc1Cl`: the EC50 is above 54 µM.
The same measure, in the same setting: the result for `CN1C=C(/N=N/c2ccc(Cl)c(C(F)(F)F)c2)CCC1` reads above 44 µM.
As to `Fc1ccccc1N1CCN(/C=C/N=N/c2ccccc2)CC1`, the EC50 is above 62 µM.
For the compound `CN1CCC/C1=C\N=N\c1ccc(F)cc1`, the 50% effective concentration (EC50) was determined as 36 µM.
Still for that read-out and setting: the result for `Clc1ccc2c(/N=N/C3=C4CCCCN4CCC3)ccnc2c1` reads above 48 µM; that for `C(=C\N1CCN(c2ccccn2)CC1)/N=N/c1ccccc1`, above 75 µM.
On the same count and under the same terms, the result for `c1ccc2c(N=NC3=C4CCCN4CCC3)nncc2c1` reads above 100 µM.
The same measure, in the same setting: the result for `c1ccc2c(/N=N\C3=C4CCCN4CCC3)cccc2c1` reads above 51 µM.

Tested on in another data set: not listed separately
Description: Cytotoxicity against mock-infected african green monkey Vero76 cells assessed as reduction in cell viability after 96 hrs by MTT assay. It is filed as cell-based, Vero. The following applies: chlorocebus sabaeus.
With `Clc1ccc(/N=N\C2=C3CCCCN3CCC2)cc1Cl`, the CC50 at 96 h is above 100 µM.
On to `CN1C=C(/N=N/c2ccc(Cl)c(C(F)(F)F)c2)CCC1`, for which the CC50 at 96 h stood at 90 µM.
On the same count and under the same terms, the result for `Fc1ccccc1N1CCN(/C=C/N=N/c2ccccc2)CC1` reads 34 µM; that for `CN1CCC/C1=C\N=N\c1ccc(F)cc1`, 75 µM.
On the same count and under the same terms, the result for `Clc1ccc2c(/N=N/C3=C4CCCCN4CCC3)ccnc2c1` reads 85 µM; that for `C(=C\N1CCN(c2ccccn2)CC1)/N=N/c1ccccc1`, 22 µM; that for `c1ccc2c(N=NC3=C4CCCN4CCC3)nncc2c1`, above 100 µM.
The same measure, in the same setting: the result for `c1ccc2c(/N=N\C3=C4CCCN4CCC3)cccc2c1` reads 90 µM.

In the next data set the test system is Coxsackievirus B2. Description: Antiviral activity against CVB2 infected in Vero76 cells assessed as reduction in virus plaque formation after 4 days by MTT assay. It is filed as functional, organism-based. The following applies: Enterovirus B, Vero 76, 96 h.
Take `Clc1ccc(/N=N\C2=C3CCCCN3CCC2)cc1Cl`: the EC50 amounted to 38 µM.
Same read-out and setting: the result for `CN1C=C(/N=N/c2ccc(Cl)c(C(F)(F)F)c2)CCC1` reads 34 µM; that for `Fc1ccccc1N1CCN(/C=C/N=N/c2ccccc2)CC1`, 6 µM.
With `CN1CCC/C1=C\N=N\c1ccc(F)cc1`, the concentration giving a half-maximal response (EC50) was above 75 µM.
The same measure, in the same setting: the result for `Clc1ccc2c(/N=N/C3=C4CCCCN4CCC3)ccnc2c1` reads 51 µM; that for `C(=C\N1CCN(c2ccccn2)CC1)/N=N/c1ccccc1`, 6 µM.
Consider `c1ccc2c(N=NC3=C4CCCN4CCC3)nncc2c1`, for which the EC50 is above 100 µM.
As to `c1ccc2c(/N=N\C3=C4CCCN4CCC3)cccc2c1`, the EC50 was 44 µM.

A further data set relates to Respiratory syncytial virus. Description: Antiviral activity against RSV infected in Vero76 cells assessed as reduction in virus plaque formation after 4 days by MTT assay. In kind it is functional, organism-based. The following applies: human respiratory syncytial virus, Vero 76, 96 h.
In the case of `Clc1ccc(/N=N\C2=C3CCCCN3CCC2)cc1Cl`, the EC50 is above 100 µM.
As for `CN1C=C(/N=N/c2ccc(Cl)c(C(F)(F)F)c2)CCC1`, the EC50 was above 90 µM.
With `Fc1ccccc1N1CCN(/C=C/N=N/c2ccccc2)CC1`, the EC50 is 6 µM.
`CN1CCC/C1=C\N=N\c1ccc(F)cc1`: the EC50 was 12 µM.
In the case of `Clc1ccc2c(/N=N/C3=C4CCCCN4CCC3)ccnc2c1`, the EC50 was above 85 µM.
Turning to `C(=C\N1CCN(c2ccccn2)CC1)/N=N/c1ccccc1`, the EC50 turned out to be 7 µM.
As for `c1ccc2c(N=NC3=C4CCCN4CCC3)nncc2c1`, the EC50 was 7 µM.
For the compound `c1ccc2c(/N=N\C3=C4CCCN4CCC3)cccc2c1`, the EC50 was above 90 µM.

A further data set has as its system Poliovirus 1. Description: Antiviral activity against Sb1 virus infected in Vero76 cells assessed as reduction in virus plaque formation after 4 days by MTT assay. In kind it is functional, organism-based. Conditions: Enterovirus C, Sabin, Vero 76, 96 h.
As to `Clc1ccc(/N=N\C2=C3CCCCN3CCC2)cc1Cl`, the EC50 was above 100 µM.
For `CN1C=C(/N=N/c2ccc(Cl)c(C(F)(F)F)c2)CCC1`, the EC50 is above 90 µM.
In the case of `Fc1ccccc1N1CCN(/C=C/N=N/c2ccccc2)CC1`, the EC50 is above 34 µM.
On the same count and under the same terms, the result for `CN1CCC/C1=C\N=N\c1ccc(F)cc1` reads above 75 µM; that for `Clc1ccc2c(/N=N/C3=C4CCCCN4CCC3)ccnc2c1`, above 85 µM.
Consider `C(=C\N1CCN(c2ccccn2)CC1)/N=N/c1ccccc1`, for which the EC50 was above 22 µM.
Same read-out and setting: the result for `c1ccc2c(N=NC3=C4CCCN4CCC3)nncc2c1` reads above 100 µM.
On the same count and under the same terms, the result for `c1ccc2c(/N=N\C3=C4CCCN4CCC3)cccc2c1` reads above 90 µM.

Another data set has as its system Human immunodeficiency virus 1. As to the kind of experiment: Antiviral activity against HIV1 infected in MT4 cells assessed as virus-induced cytopathogenicity after 4 days. It is filed as functional, organism-based.
Conditions: not given
Take `Clc1ccc(/N=N\C2=C3CCCCN3CCC2)cc1Cl`: the result was inactive.
On the same count and under the same terms, the result for `CN1C=C(/N=N/c2ccc(Cl)c(C(F)(F)F)c2)CCC1` reads “inactive”; that for `Fc1ccccc1N1CCN(/C=C/N=N/c2ccccc2)CC1`, “inactive”.
In the case of `CN1CCC/C1=C\N=N\c1ccc(F)cc1`, the outcome was inactive.
With `Clc1ccc2c(/N=N/C3=C4CCCCN4CCC3)ccnc2c1`, the outcome was inactive.
Regarding `C(=C\N1CCN(c2ccccn2)CC1)/N=N/c1ccccc1`, the result was inactive.
For the compound `c1ccc2c(N=NC3=C4CCCN4CCC3)nncc2c1`, the result was inactive.
Consider `c1ccc2c(/N=N\C3=C4CCCN4CCC3)cccc2c1`, for which the outcome was inactive.

The subject of another data set is Vaccinia virus. As to the kind of experiment: Antiviral activity against VV infected in Vero76 cells assessed as reduction in virus plaque formation after 4 days by MTT assay. It is filed as functional, organism-based. The following applies: Orthopoxvirus vaccinia; Vero 76.
For `Clc1ccc(/N=N\C2=C3CCCCN3CCC2)cc1Cl`, the outcome was inactive.
For `CN1C=C(/N=N/c2ccc(Cl)c(C(F)(F)F)c2)CCC1`, the result was inactive.
For the compound `Fc1ccccc1N1CCN(/C=C/N=N/c2ccccc2)CC1`, the result was inactive.
On to `CN1CCC/C1=C\N=N\c1ccc(F)cc1`, for which the outcome was inactive.
As for `Clc1ccc2c(/N=N/C3=C4CCCCN4CCC3)ccnc2c1`, the result was inactive.
As for `C(=C\N1CCN(c2ccccn2)CC1)/N=N/c1ccccc1`, the outcome was inactive.
As to `c1ccc2c(N=NC3=C4CCCN4CCC3)nncc2c1`, the result was inactive.
Take `c1ccc2c(/N=N\C3=C4CCCN4CCC3)cccc2c1`: the result was inactive.

The test system of another data set is Vesicular stomatitis virus. Description: Antiviral activity against VSV infected in Vero76 cells assessed as reduction in virus plaque formation after 4 days by MTT assay. In kind it is functional, organism-based. The following applies: Vero 76.
As for `Clc1ccc(/N=N\C2=C3CCCCN3CCC2)cc1Cl`, the result was inactive.
Still for that read-out and setting: the result for `CN1C=C(/N=N/c2ccc(Cl)c(C(F)(F)F)c2)CCC1` reads “inactive”; that for `Fc1ccccc1N1CCN(/C=C/N=N/c2ccccc2)CC1`, “inactive”.
As to `CN1CCC/C1=C\N=N\c1ccc(F)cc1`, the outcome was inactive.
Still for that read-out and setting: the result for `Clc1ccc2c(/N=N/C3=C4CCCCN4CCC3)ccnc2c1` reads “inactive”; that for `C(=C\N1CCN(c2ccccn2)CC1)/N=N/c1ccccc1`, “inactive”; that for `c1ccc2c(N=NC3=C4CCCN4CCC3)nncc2c1`, “inactive”.
Still for that read-out and setting: the result for `c1ccc2c(/N=N\C3=C4CCCN4CCC3)cccc2c1` reads “inactive”.
